The values below come from PMC8842350 (Journal of Experimental Pharmacology, 2022).

Like-named read-outs stand apart in the source and are kept apart here.

Series [1] concerns Sprague Dawley rats. As to the kind of experiment: functional observational battery. The series is classed as in vivo, rat. To be noted: female rats, oral ≤ 1000 mg/kg/day, 0.5 hours post-dose on day 2. The method in brief: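 Eight female Sprague Dawley rats per group received oral gavage on days 1 and 2 at 0, 100, 300 or 1000 mg/kg/day (vehicle: 5% DMSO, 40% PEG 400, 55% saline; 10 mL/kg). Functional observational battery run once pre-dose and about 0.5 h post-dose on day 2, at the same time of day ±2 h. It covered sensory reactivity (approach response, righting reflex), grip strength, foot splay and body temperature.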

The subject of series [2] is Sprague Dawley rats. Put plainly: locomotor activity assessments. In kind it is in vivo, rat. The settings on record: female rats; for basic movements: day 2, 4–6 minutes post-commencement of assessment, control 375, p ≤ 0.05. The method in brief:
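Female rats, 8 per group, dosed orally on days 1 and 2 at 0–1000 mg/kg/day. Tested pre-dose and on day 2: within 10 min after the functional battery, each rat was placed in a dark, sound-attenuated chamber. Photocell recording ran for 40 min, reported in 20 intervals of 2 min each. Read-outs: basic movement, horizontal and vertical ambulation, fine movement, rearing.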

The test system of series [3] is Sprague Dawley rats. As to the kind of experiment: pulmonary assessments. The series is classed as in vivo, rat. The settings on record: male rats, any dose level (100–1000 mg/kg/day). The method in brief: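 Eight male Sprague Dawley rats per group. Acclimated 4 days, then placed in head-out plethysmography chambers three times on separate days. On day 1, a single oral gavage dose of 0, 100, 300 or 1000 mg/kg (DMSO/PEG 400/saline vehicle), then immediate chamber placement. Recorded at baseline, through 6 h and about 24 h post-dose. Analysed by repeated-measures ANCOVA with Dunnett–Hsu comparisons against control.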

Series [4] in a line: toxicokinetic analysis in rat plasma. The settings on record: all dose groups. In kind it is in vivo. The method in brief: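 Toxicokinetic cohort of 60 Sprague Dawley rats (30 male), separate from the pharmacology groups. A single oral dose was given on day 1 at 0, 100, 300 or 1000 mg/kg (maleate salt). Blood was drawn from the jugular vein of non-fasted rats on a serial schedule. Cmax, Tmax and AUC were derived from plasma concentration–time data.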

The subject of series [5] is Sprague Dawley rats. As to the kind of experiment: clinical observations and examinations in rats. In kind it is in vivo, rat. The settings on record: rats treated with trazpiroben. The method in brief: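 Sprague Dawley rats, 11–12 weeks old, group-housed and acclimatised at least 1 week. Oral gavage at 0 (vehicle: 5% DMSO, 40% PEG 400, 55% saline), 100, 300 or 1000 mg/kg/day, 10 mL/kg, dose expressed as maleate salt. Checked twice daily for mortality, abnormalities and signs of pain or distress. Ophthalmic examination and body weight were recorded once pre-dose.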

For series [6], the system named is beagle dogs. Put plainly: telemetry ECG evaluation in dogs. The series is classed as in vivo, dog. The method in brief: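 Male beagles with abdominal ECG/pressure/temperature transmitters implanted at least 2 weeks before. Oral capsule doses of 0, 1, 10 or 30 mg/kg in a Latin square with 2-day washouts. ECG recorded from at least 90 min pre-dose to about 18 h post-dose. QTc from a per-animal regression of 1-min QT versus RR means on the control day. Waveform review at 1, 2, 4, 8, 12 and 18 h. Repeated-measures ANCOVA with Dunnett tests.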

The test system of series [7] is beagle dogs. Put plainly: telemetry hemodynamic measurements in dogs. In kind it is in vivo, dog. To be noted: for adjusted mean diastolic pressure, lower vs control: 1 hour post-dose; for adjusted mean pulse pressure, lower than controls / adjusted mean systolic pressure, lower than controls: 3 hours post-dose; for adjusted mean systolic pressure, lower than controls: not significant. The method in brief: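 Telemetered male beagles (abdominal transmitter implanted at least 2 weeks before) given oral capsules at 0, 1, 10 or 30 mg/kg in a Latin square on days 1, 4, 8 and 11. Systolic, diastolic and mean arterial pressure, pulse pressure and heart rate recorded continuously from at least 90 min pre-dose to about 18 h post-dose. Analysed by repeated-measures ANCOVA with Dunnett or Dunnett–Hsu comparisons against control.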

For series [8], the system named is beagle dogs. Put plainly: clinical observations, body weight and body temperature in dogs. In kind it is in vivo, dog. The method in brief: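 Four male beagles, 17–18 months old, 9.9–12.8 kg. Oral gelatin capsules at 0 (Avicel:Explotab 10:1), 1, 10 or 30 mg/kg (maleate salt) on days 1, 4, 8 and 11, in a Latin square with ascending doses and 2-day washouts. Checked twice daily for mortality, abnormalities and distress, with daily cage-side observations. Body weight recorded pre-dose and the day before each dosing. Body temperature recorded by implanted telemetry.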

Series [9] deals with hERG potassium channel. To be noted: cited from earlier work.
The subject of series [10] is rats. To be noted: doses up to 30 mg/kg; cited from earlier work.
For series [11] the following is noted: beagle dogs; cited from earlier work.
Series [12] concerns D2 receptor. The settings on record: rats, prolactin release as pharmacodynamic biomarker; cited from earlier work.
The subject of series [13] is D2 receptor. The settings on record: humans, cited from earlier work.
The subject of series [14] is humans. The settings on record: any dose up to the maximum of 300 mg; cited from earlier work.
For series [15] the following is noted: rats, 100 mg/kg; cited from earlier work.
For series [16] the following is noted: dogs, 50 mg/kg; cited from earlier work.
Series [17] deals with P-glycoprotein (P-gp). The settings on record: cited from earlier work.
The subject of series [18] is CYP enzyme. The settings on record: cited from earlier work.
The subject of series [19] is CYP3A4. To be noted: cited from earlier work.

For `O=C(O)c1cccc(CN2CN(C3CCCCC3)C3(CCN(CCCC(=O)c4ccccc4)CC3)C2=O)c1` [Trazpiroben], the “effects on FOB assessment results” value in series [1] is recorded as “No effects were observed”. Besides, the results for the basic movements in series [2] (300 mg/kg/day) and in series [2] (1000 mg/kg/day) were 199 basic movements in 2 minutes and 171 basic movements in 2 minutes, respectively. Further, the “counts of horizontal and vertical ambulation” value in series [2] (≥ 300 mg/kg/day, 2–6 minutes post-dose) is on record as “significantly decreased”. Further, in series [3], the “effect on respiration rate or minute volume” value is “No biologically relevant effect”. Further, the “observed Cmax for each group of rats receiving trazpiroben” value in series [4] is reported as at least 1450 ng/mL. The “clinical observations, ophthalmic and body weight parameters” value in series [5] was “No unexpected clinical observations or changes”. In addition, in series [5], the mortality result is on record as “no trazpiroben-related mortality”. In addition, the “adjusted PR interval mean, lower than control” value in series [6] (dogs, 30 mg/kg, 3 hours after administration (maximal effect)) worked out at 12%. Moreover, the “adjusted PR interval mean” value in series [6] (dogs, 30 mg/kg, 3 hours after administration, control 102 msec) stood at 90 ms. Further, the “effects on QRS duration or QT interval corrected for heart rate (QTc)” value in series [6] (dogs, 1, 10, 30 mg/kg) was “no trazpiroben-related effects”. In addition, the “QT interval, lower than control” value in series [6] (dogs, first light cycle, 30 mg/kg, not significant at any dose) is on record as at most 6%. Moreover, the “abnormal ECG waveforms or arrhythmias” value in series [6] (male beagle dogs, oral 1, 10, 30 mg/kg) is reported as “No abnormal ECG waveforms or arrhythmias were recorded”. For the same compound, the “adjusted mean diastolic pressure, higher vs control” value in series [7] (1 mg/kg, 4 hours post-dose, p ≤ 0.05) turned out to be 6%; in [7] (10 mg/kg, 4 hours post-dose, p ≤ 0.05), 8%; in series [7] (10 mg/kg, 5 hours post-dose, p ≤ 0.01), 6%; in [7] (30 mg/kg, 4 hours post-dose, p ≤ 0.05) it was 5%; in series [7] (30 mg/kg, 5 hours post-dose, p ≤ 0.01), 6%. The “adjusted mean diastolic pressure, lower vs control” value in [7] (10 mg/kg, p ≤ 0.05) is listed as 5%; in [7] (30 mg/kg, p ≤ 0.01), 8%. Moreover, the “adjusted mean pulse pressure, lower than controls” value in series [7] (10 mg/kg) is 15%; in [7] (30 mg/kg), 23%. In addition, the “adjusted mean systolic pressure, lower than controls” value in series [7] (10 mg/kg) is recorded as 6%; in series [7] (30 mg/kg) it was 9%. The “heart rate, higher than control” value in series [7] (30 mg/kg, 3 hours post-dose (greatest effect), first light cycle) is 28%. The “changes in diastolic pressure, different from control” value in [7] (all changes, all doses) is given as at most 8%. Further, in series [8] (doses ≤ 30 mg/kg), the “effects on body weight or temperature” value is on record as “not associated with effects on body weight or temperature”. Besides, the survival result in series [8] (to study termination on day 12) was “all dogs survived”. In series [9], the “difference in affinity, hERG versus intended D2/D3 receptor targets” value was 10,000 fold. The “effects in rotarod testing (motor coordination)” value in series [10] is reported as “no trazpiroben-related effects were observed”. For the same compound, in [11], the “median Tmax” value is listed as “approximately 1 hour post-dose”. Besides, the “dose at which maximal D2 receptor engagement occurs” value in series [12] is 1 mg/kg; in series [13] (first-in-human Phase I trial) it was 10 mg. In series [13] (inferred using prolactin release), the “average Cmax in plasma at maximal D2 receptor engagement” value is on record as ~ 11 ng/mL. Besides, in series [14], the CNS effects result was “no CNS effects noted”. For the same compound, the brain penetration result in series [15] and in series [16] was “minimal brain penetration” throughout. Further, the “substrate for the efflux transporter P-glycoprotein (P-gp)” value in series [17] was “substrate”. Moreover, in series [18], the “potential for CYP enzyme induction or inhibition” value is listed as “limited potential for CYP enzyme induction or inhibition”. Moreover, the CYP3A4 substrate classification entry in [19] (Phase I drug–drug interaction study in healthy volunteers, ref NCT03161405) was “non-sensitive CYP3A4 substrate”.
Consider `O=c1[nH]c2ccccc2n1CCCN1CCC(n2c(=O)[nH]c3cc(Cl)ccc32)CC1` [domperidone, reference compound], for which the IC50 (in general, the concentration that gives 50% inhibition) in series [9] (read-out: IC50, hERG potassium channel) is 57 nM. Also, the metabolizing enzyme result in series [19] is listed as “primarily metabolized via the cytochrome P450 (CYP) 3A4 enzyme”.
